From ChEMBL document CHEMBL1141529, “Design and synthesis of 3-arylpyrrolidine-2-carboxamide derivatives as melanocortin-4 receptor ligands” (Bioorg Med Chem Lett, 2008)

Key:
[1] = target: T1, Melanocortin receptor 4 (Homo sapiens, UniProt P32245); assay: Displacement of [125]NDPMSH from human MC4 receptor expressed in HEK293 cells; assay type: cell-based
[2] = target: T1, Melanocortin receptor 4; assay: Agonist activity at MC4 receptor by cAMP assay; assay type: functional
[3] = target: T1, Melanocortin receptor 4; assay: Antagonist activity at MC4 receptor assessed as inhibition of alpha-MSH-stimulated cAMP production; assay type: functional
[4] = Plasma clearance in rat at 5 mg/kg, iv; assay type: ADME, organism-based; design: dose 5 mg/kg, route intravenous
How it was run: (§1)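 Single intravenous injection at 5 mg/kg in rats. Clearance, volume of distribution and half-life are derived from plasma concentrations.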

[5] = Volume of distribution in rat at 5 mg/kg, iv; assay type: ADME, organism-based; design: dose 5 mg/kg, route intravenous; details: in vivo; how it was run: as §1
[6] = Half life in rat at 5 mg/kg, iv; assay type: ADME, organism-based; design: dose 5 mg/kg, route intravenous; details: in vivo; how it was run: as §1
[7] = test system: Rattus norvegicus; assay: AUC in rat at 10 mg/kg, po; assay type: ADME, organism-based, Plasma; design: dose 10 mg/kg, route oral; details: in vivo
How it was run: (§2)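 Rats dosed orally at 10 mg/kg. Cmax and AUC are plasma values. Absolute bioavailability is referenced to a separate intravenous 5 mg/kg dose.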

[8] = Absolute bioavailability in rat at 10 mg/kg, po; assay type: ADME, organism-based; details: in vivo; how it was run: as §2
[9] = Cmax in rat at 10 mg/kg, po; assay type: ADME, organism-based; design: dose 10 mg/kg, route oral; details: in vivo; how it was run: as §2

T1 sequence (P32245 whole entry): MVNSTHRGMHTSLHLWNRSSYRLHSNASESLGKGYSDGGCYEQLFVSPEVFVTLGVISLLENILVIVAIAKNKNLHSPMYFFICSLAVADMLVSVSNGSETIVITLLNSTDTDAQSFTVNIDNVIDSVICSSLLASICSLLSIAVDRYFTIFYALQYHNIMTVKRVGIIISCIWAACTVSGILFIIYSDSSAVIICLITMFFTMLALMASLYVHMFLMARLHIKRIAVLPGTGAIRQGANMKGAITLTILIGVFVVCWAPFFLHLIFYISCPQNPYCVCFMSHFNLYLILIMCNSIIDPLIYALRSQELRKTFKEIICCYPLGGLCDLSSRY

SMILES | Ki [1] [nM] | further results
CCOC(=O)N1CC[C@H](c2ccc(Cl)cc2)[C@@H]1C(=O)N1CCN(c2ccc(F)cc2[C@@H](N)C(C)C)CC1 | 74 | –
CCCC(=O)N1CC[C@H](c2ccc(Cl)cc2)[C@H]1C(=O)N1CCN(c2ccc(C)cc2[C@@H](N)C(C)C)CC1 | 52 | –
COC(=O)N1CC[C@H](c2ccc(Cl)cc2)[C@@H]1C(=O)N1CCN(c2ccc(C)cc2[C@@H](N)C(C)C)CC1 (stereo in doubt; form 2) | 18 | –
Cc1ccc(N2CCN(C(=O)[C@@H]3[C@@H](c4ccc(Cl)cc4)CCN3C(=O)[C@H]3Cc4ccccc4CN3)CC2)c([C@@H](N)C(C)C)c1 | 92 | EC50 [2]: 15000 nM; Emax [2]: 21%
Cc1ccc(N2CCN(C(=O)[C@H]3[C@@H](c4ccc(Cl)cc4)CCN3C(=O)OC(C)C)CC2)c([C@@H](N)C(C)C)c1 | 12 | –
CCOC(=O)N1CC[C@H](c2ccc(Cl)cc2)[C@@H]1C(=O)N1CCN(c2ccccc2[C@@H](N)C(C)C)CC1 | 94 | –
CC(C)C[C@H](N)c1cc(Cl)ccc1N1CCN(C(=O)C2NCCC2c2ccc(Cl)cc2)CC1 (some centres undefined) | 96 | –
COC(=O)N1CC[C@H](c2ccc(Cl)cc2)[C@@H]1C(=O)N1CCN(c2ccc(C)cc2[C@@H](N)C(C)C)CC1 (stereo in doubt; form 1) | 17 | IC50 [3]: 720 nM
COC(=O)N1CC[C@@H](c2ccc(Cl)cc2)[C@H]1C(=O)N1CCN(c2ccc(C)cc2[C@@H](N)C(C)C)CC1 | 53 | –
CCC(=O)N1CC[C@H](c2ccc(Cl)cc2)[C@H]1C(=O)N1CCN(c2ccc(C)cc2[C@@H](N)C(C)C)CC1 | 62 | –
CC(C)C[C@H](N)c1cc(C(F)(F)F)ccc1N1CCN(C(=O)[C@@H]2NCC[C@@H]2c2ccc(Cl)cc2)CC1 | – | IC50 [3]: 2400 nM
CC(=O)N1CC[C@H](c2ccc(Cl)cc2)[C@@H]1C(=O)N1CCN(c2ccc(C)cc2[C@@H](N)C(C)C)CC1 (stereo in doubt; form 2) | 11 | IC50 [3]: 520 nM
Cc1ccc(N2CCN(C(=O)[C@H]3[C@@H](c4ccc(Cl)cc4)CCN3C(C)C)CC2)c([C@@H](N)C(C)C)c1 | 110 | –
CC(=O)N1CC[C@H](c2ccc(F)cc2)[C@@H]1C(=O)N1CCN(c2ccc(C)cc2[C@@H](N)C(C)C)CC1 | 330 | –
CCOC(=O)N1CC[C@H](c2ccc(Cl)cc2)[C@H]1C(=O)N1CCN(c2ccc(C)cc2[C@@H](N)C(C)C)CC1 | 42 | –
COC(=O)N1CC[C@H](c2ccc(Cl)cc2)[C@H]1C(=O)N1CCN(c2ccc(C)cc2[C@@H](N)C(C)C)CC1 | 59 | –
CCOC(=O)N1CC[C@@H](c2ccc(Cl)cc2)[C@H]1C(=O)N1CCN(c2ccc(C)cc2[C@@H](N)C(C)C)CC1 | 130 | –
CC(C)C[C@H](N)c1cc(Cl)ccc1N1CCN(C(=O)[C@@H]2NCC[C@@H]2c2ccc(Cl)cc2Cl)CC1 | – | IC50 [3]: 1500 nM
Cc1ccc(N2CCN(C(=O)[C@H]3[C@@H](c4ccc(Cl)cc4)CCN3C(=O)C(C)(C)C)CC2)c([C@@H](N)C(C)C)c1 | 7.2 | –
Cc1ccc(N2CCN(C(=O)[C@@H]3[C@H](c4ccc(Cl)cc4)CCN3C(=O)N(C)C)CC2)c([C@@H](N)C(C)C)c1 | 190 | –
CC(C)[C@H](N)c1cccc(F)c1N1CCN(C(=O)C2NCCC2c2ccc(Cl)cc2)CC1 (some centres undefined) | 110 | –
Cc1ccc(N2CCN(C(=O)[C@@H]3[C@@H](c4ccc(Cl)cc4)CCN3C(=O)C(C)(C)C)CC2)c([C@@H](N)C(C)C)c1 | 79 | –
CCOC(=O)N1CC[C@H](c2ccc(Cl)cc2)[C@@H]1C(=O)N1CCN(c2ccc(Cl)cc2[C@@H](N)C(C)C)CC1 | 18 | –
Cc1ccc(N2CCN(C(=O)[C@@H]3NCC[C@@H]3c3ccc(Cl)cc3)CC2)c([C@@H](N)C(C)C)c1 | 52 | IC50 [3]: 310 nM

SMILES | Ki [1] [nM] | further results
CCOC(=O)N1CC[C@H](c2ccc(Cl)cc2)[C@@H]1C(=O)N1CCN(c2ccc(C)cc2[C@@H](N)C(C)C)CC1 (stereo in doubt; form 2) | 11 | –
Cc1ccc(N2CCN(C(=O)[C@H]3[C@@H](c4ccc(Cl)cc4)CCN3S(C)(=O)=O)CC2)c([C@@H](N)C(C)C)c1 | 40 | –
CC(=O)N1CC[C@H](c2ccc(C(F)(F)F)cc2)[C@@H]1C(=O)N1CCN(c2ccc(C)cc2[C@@H](N)C(C)C)CC1 | 54 | –
CC(=O)N1CC[C@H](c2ccccc2)[C@@H]1C(=O)N1CCN(c2ccc(C)cc2[C@@H](N)C(C)C)CC1 | 1800 | –
CC(=O)N1CC[C@H](c2ccc(Cl)cc2)[C@@H]1C(=O)N1CCN(c2ccc(C)cc2[C@@H](N)C(C)C)CC1 (stereo in doubt; form 1) | 24 | –
Cc1ccc(N2CCN(C(=O)[C@H]3[C@@H](c4ccc(Cl)cc4)CCN3C(=O)N(C)C)CC2)c([C@@H](N)C(C)C)c1 (stereo in doubt; form 2) | 6.5 | IC50 [3]: 93 nM; clearance [4]: 20 mL/min/kg; Vd [5]: 17.2 L/kg; half-life [6]: 4.3 h; AUC [7]: 533 ng·h/mL; bioavailability [8]: 7.2%; Cmax [9]: 35 ng/mL
CC(C)C[C@H](N)c1cc(C(F)(F)F)ccc1N1CCN(C(=O)C2NC(=O)CC2c2ccc(Cl)cc2)CC1 (some centres undefined) | 340 | –
COc1ccc([C@H]2CCN(C(C)=O)[C@H]2C(=O)N2CCN(c3ccc(C)cc3[C@@H](N)C(C)C)CC2)cc1 | 45 | –
Cc1ccc(N2CCN(C(=O)[C@@H]3[C@@H](c4ccc(Cl)cc4)CCN3C(=O)C3CCC3)CC2)c([C@@H](N)C(C)C)c1 | 55 | –
CC(C)C[C@H](N)c1cc(C(F)(F)F)ccc1N1CCN(C(=O)C2NCCC2c2ccc(Cl)cc2)CC1 (some centres undefined) | 98 | –
CC(C)C[C@H](N)c1cc(C(F)(F)F)ccc1N1CCN(C(=O)C2(Cc3ccc(Cl)cc3)COC(=O)N2)CC1 (some centres undefined) | 550 | –
CC(C)C[C@H](N)c1cc(Cl)ccc1N1CCN(C(=O)C2NCCC2c2ccc(Cl)cc2Cl)CC1 (some centres undefined) | 190 | –
CC(=O)N1CC[C@@H](c2ccc(Cl)cc2)[C@H]1C(=O)N1CCN(c2ccc(C)cc2[C@@H](N)C(C)C)CC1 | 120 | –
CC(C)[C@H](N)c1cccc(F)c1N1CCN(C(=O)[C@@H]2NCC[C@@H]2c2ccc(Cl)cc2)CC1 | – | IC50 [3]: 960 nM
CCOC(=O)N1CC[C@H](c2ccc(Cl)cc2)[C@@H]1C(=O)N1CCN(c2ccc(C)cc2[C@@H](N)C(C)C)CC1 (stereo in doubt; form 1) | 16 | IC50 [3]: 640 nM
Cc1ccc(N2CCN(C(=O)[C@H]3[C@@H](c4ccc(Cl)cc4)CCN3C(=O)N(C)C)CC2)c([C@@H](N)C(C)C)c1 (stereo in doubt; form 1) | 7.4 | IC50 [3]: 190 nM
CC(=O)N1CC[C@@H](c2ccc(Cl)cc2)[C@@H]1C(=O)N1CCN(c2ccc(C)cc2[C@@H](N)C(C)C)CC1 | 180 | –
Cc1ccc(N2CCN(C(=O)C3NCCC3c3ccc(Cl)cc3)CC2)c([C@@H](N)C(C)C)c1 (some centres undefined) | 56 | –
Cc1ccc(N2CCN(C(=O)[C@H]3[C@@H](c4ccc(Cl)cc4)CCN3C(=O)[C@H]3Cc4ccccc4CN3)CC2)c([C@@H](N)C(C)C)c1 | 1.1 | EC50 [2]: 3500 nM; Emax [2]: 44%
CC(C)[C@H](N)c1cccc(F)c1N1CCN(C(=O)C2NCCC2c2ccc(Cl)cc2Cl)CC1 (some centres undefined) | 560 | –
Cc1ccc(N2CCN(C(=O)[C@H]3[C@@H](c4ccc(Cl)cc4)CCN3C)CC2)c([C@@H](N)C(C)C)c1 | 160 | –
Cc1ccc(N2CCN(C(=O)[C@@H]3[C@@H](c4ccc(Cl)cc4)CCN3C(=O)OC(C)C)CC2)c([C@@H](N)C(C)C)c1 | 68 | –
CC(=O)N1CC[C@H](c2ccc(Cl)cc2)[C@H]1C(=O)N1CCN(c2ccc(C)cc2[C@@H](N)C(C)C)CC1 | 78 | –
CC(=O)N1CC[C@H](c2ccc(C)cc2)[C@@H]1C(=O)N1CCN(c2ccc(C)cc2[C@@H](N)C(C)C)CC1 | 97 | –
